pIC50: −log10 of the molar value.
Key:
LOX IMVI = experiment: Antiproliferative activity against human LOXIMVI cells after 48 hrs by MTT assay; assay type: functional, cell-based
Malme-3M = experiment: Antiproliferative activity against human MALME-3M cells after 48 hrs by MTT assay; assay type: functional, cell-based
M14 = experiment: Antiproliferative activity against human M14 cells after 48 hrs by MTT assay; assay type: functional, cell-based; conditions: M14, 48 h
SK-MEL-2 = experiment: Antiproliferative activity against human SK-MEL-2 cells after 48 hrs by MTT assay; assay type: functional, cell-based; conditions: SK-MEL-2, 48 h
SK-MEL-28 = experiment: Antiproliferative activity against human SK-MEL-28 cells after 48 hrs by MTT assay; assay type: functional, cell-based; conditions: SK-MEL-28, 48 h
SK-MEL-5 = experiment: Antiproliferative activity against human SK-MEL-5 cells after 48 hrs by MTT assay; assay type: functional, cell-based; conditions: SK-MEL-5, 48 h
UACC-257 = experiment: Antiproliferative activity against human UACC257 cells after 48 hrs by MTT assay; assay type: functional, cell-based; conditions: UACC-257, 48 h
UACC-62 = experiment: Antiproliferative activity against human UACC62 cells after 48 hrs by MTT assay; assay type: functional, cell-based; conditions: UACC-62, 48 h
SK-OV-3 = experiment: Anticancer activity against human SKOV3 cells after 48 hrs by SRB assay; assay type: functional; conditions: SK-OV-3, 48 h
786-0 = experiment: Anticancer activity against human 786-0 cells after 48 hrs by SRB assay; assay type: functional; conditions: 786-0, 48 h
In short: (§1)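 NCI five-dose screen. Cells in RPMI 1640 with 5% FBS and 2 mM L-glutamine, seeded at 5000–40,000 cells/well according to doubling time, then pre-incubated 24 h at 37 °C in 5% CO2. Drugs dissolved in DMSO, five concentrations by 10-fold or 1/2-log dilution. Cells fixed with TCA, SRB-stained, A515 read. IC50 solved from [(Ti−Tz)/(C−Tz)]×100 = 50.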

BT-549 = experiment: Anticancer activity against human BT549 cells after 48 hrs by SRB assay; assay type: functional; conditions: BT-549, 48 h; in short: as §1
[1] = read-out: LC50 (the source's name)

O=C(NCCNc1nccc(-c2c(-c3cccc(O)c3)nc3sccn23)n1)c1ccccc1
pIC50 (LOX IMVI): 5.49 | pIC50 (Malme-3M): 6.69 | pIC50 (M14): 6.36 | pIC50 (SK-MEL-2): 5.53 | pIC50 (SK-MEL-28): 6.47 | pIC50 (SK-MEL-5): 5.38 | pIC50 (UACC-257): 6.31 | pIC50 (UACC-62): 6.68

O=C(NCCNc1nccc(-c2c(-c3cccc(O)c3)nc3sccn23)n1)c1ccccc1O
pIC50 (LOX IMVI): 5.58 | pIC50 (Malme-3M): 6.82 | pIC50 (M14): 6.47 | pIC50 (SK-MEL-28): 6.17 | pIC50 (SK-MEL-5): 5.91 | pIC50 (UACC-257): 6.19 | pIC50 (UACC-62): 6.79 | GI50 (SK-OV-3): 4.31 µM | TGI (SK-OV-3): 39.7 µM | CC50 (SK-OV-3; [1]): > 100 µM | GI50 (786-0): 6.25 µM | TGI (786-0): 43.1 µM | CC50 (786-0; [1]): > 100 µM | GI50 (BT-549): 4.74 µM | TGI (BT-549): 34.9 µM | CC50 (BT-549; [1]): > 100 µM

Source: ChEMBL document CHEMBL1914423, “New imidazo[2,1-b]thiazole derivatives: synthesis, in vitro anticancer evaluation, and in silico studies” (Eur J Med Chem, 2011)
